Data as given in ChEMBL document CHEMBL4049448, “Development of a Potent Wound Healing Agent Based on the Liver Fluke Granulin Structural Fold” (J Med Chem, 2017).
Activity calls are given as the source filed them. No cut-off for these calls is given here. Positions of bridges follow the written chain, without caps; N, C: chain ends. Residues, ends and D or L forms follow the SMILES beside them.

Legend:
Mus musculus = test: Wound healing activity in BALB/c mouse assessed as biopsy punch-induced wound closure at 56 pmol administered topically daily as 1.5% methyl cellulose gel for 4 days measured on day 4 post last dose relative to control; assay type: functional
How it was run: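 Female BALB/c mice, 11−12 weeks, 19−23 g, groups of 4−5. Under ip xylazine 16 mg/kg and ketamine 80 mg/kg, a 5 mm biopsy punch made a skin-deep scalp wound (~0.2 cm2). Betadine was applied first. Then 56 pmol in 50 μL 1.5% methylcellulose gel was applied daily, days 0−4. Healing at day 4 expressed relative to PBS vehicle.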

NCI-H69 [1] = test: Induction of human H69 cell growth at 2 uM after 5 to 6 days by real time cell proliferation assay relative to control; assay type: functional
How it was run: (§1)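 H69 SV40-transformed human cholangiocytes, seeded 1500 cells/well in complete media and grown overnight, then washed with PBS and held ≥6 h in low-nutrient medium (0.5% FCS, 1/20 growth factors). Single treatment added at 10× stock. Impedance cell index read hourly for 5−6 days and normalized to pre-treatment. Proliferation ratio taken at day 4 versus control (tropomyosin-derived 20-residue peptide for peptides; thioredoxin for recombinant protein). Two-Way ANOVA with Dunnett's correction.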

[2] = test system: H69 cholangiocyte cell line (Homo sapiens); test: Induction of human H69 cell growth at 400 nM after 5 to 6 days by real time cell proliferation assay relative to control
NCI-H69 [3] = test: Cytotoxicity against human H69 cells up to 2 uM after 5 to 6 days by real time cell proliferation assay; assay type: cell-based
NCI-H69 [4] = test: Induction of human H69 cell growth up to 2 uM after 5 to 6 days by real time cell proliferation assay; assay type: functional, cell-based; how it was run: as §1
NCI-H69 [5] = test: Induction of human H69 cell growth at 32 nM after 5 to 6 days by real time cell proliferation assay relative to control; assay type: functional; how it was run: as §1
NCI-H69 [6] = test: Induction of human H69 cell growth at 400 nM after 5 to 6 days by real time cell proliferation assay relative to control; assay type: functional; how it was run: as §1

SMILES | Activity (Mus musculus) | Activity (NCI-H69 [1]) | Activity [2] | Activity (NCI-H69 [3]) | Activity (NCI-H69 [4]) | Activity (NCI-H69 [5]) [%] | Activity (NCI-H69 [6]) [%]
CC(C)C[C@@H]1NC(=O)CNC(=O)[C@H](CCCNC(=N)N)NC(=O)[C@H](C)NC(=O)[C@@H]2CSSC[C@H](N)C(=O)N3CCC[C@H]3C(=O)N[C@@H](CC(=O)O)C(=O)N3CCC[C@H]3C(=O)N[C@@H](C(C)C)C(=O)N[C@@H](Cc3ccc(O)cc3)C(=O)N[C@@H]([C@@H](C)O)C(=O)N[C@@H](CSSC[C@@H](C(=O)O)NC(=O)CNC(=O)[C@H](Cc3ccc(O)cc3)NC(=O)CNC(=O)[C@H](Cc3cnc[nH]3)NC1=O)C(=O)N[C@@H](CCCNC(=N)N)C(=O)N1CCC[C@H]1C(=O)NCC(=O)N[C@@H](CCC(N)=O)C(=O)N[C@@H]([C@@H](C)O)C(=O)N2 (H-CPDPVYTCRPGQTCARGLHGYGC-OH; disulfide 1-14, 8-23) | 37 - 41% | 14 - 25% | inactive | Non-Toxic | – | – | –
CC[C@H](C)[C@H](NC(=O)[C@@H](N)C(C)C)C(=O)N[C@@H](Cc1cnc[nH]1)C(=O)N[C@H]1CSSC[C@@H]2NC(=O)[C@H]([C@@H](C)O)NC(=O)[C@H]([C@@H](C)O)NC(=O)CNC(=O)[C@H](CC(=O)O)NC(=O)[C@@H]3CCCN3C(=O)[C@H](CSSC[C@@H](C(=O)N[C@@H](C)C(=O)N3CCC[C@H]3C(=O)N[C@@H](Cc3ccccc3)C(=O)N[C@@H](CO)C(=O)O)NC(=O)[C@H](Cc3ccc(O)cc3)NC(=O)[C@H](Cc3c[nH]c4ccccc34)NC(=O)[C@H](C(C)C)NC(=O)CNC(=O)[C@H](Cc3ccc(O)cc3)NC(=O)[C@@H]3CCCN3C(=O)[C@H](CO)NC(=O)[C@H](CC(C)C)NC(=O)[C@H](C)NC2=O)NC(=O)[C@H]([C@@H](C)CC)NC(=O)[C@H]([C@@H](C)O)NC(=O)[C@H](C)NC(=O)[C@H](C)NC(=O)[C@H](CC(=O)O)NC1=O (H-VIHCDAATICPDGTTCALSPYGVWYCAPFS-OH; disulfide 4-16, 10-26) | – | – | – | – | inactive | 9 | –
CC[C@H](C)[C@H](NC(=O)[C@@H]1CCCN1C(=O)[C@H](CCC(N)=O)NC(=O)[C@H](CC(C)C)NC(=O)[C@@H](NC(=O)[C@H](CC(=O)O)NC(=O)[C@@H](N)CCSC)[C@@H](C)O)C(=O)N[C@@H](CCCNC(=N)N)C(=O)N[C@@H](CO)C(=O)N1CCC[C@H]1C(=O)N[C@@H](CO)C(=O)N[C@H]1CSSC[C@@H]2NC(=O)[C@H]([C@@H](C)O)NC(=O)[C@H](CCC(N)=O)NC(=O)CNC(=O)[C@@H]3CCCN3C(=O)[C@H](CCCNC(=N)N)NC(=O)[C@H](CSSC[C@@H](C(=O)N[C@@H](C)C(=O)O)NC(=O)CNC(=O)[C@H](Cc3ccc(O)cc3)NC(=O)CNC(=O)[C@H](Cc3cnc[nH]3)NC(=O)[C@H](CC(C)C)NC(=O)CNC(=O)[C@H](CCCNC(=N)N)NC(=O)[C@H](C)NC2=O)NC(=O)[C@H]([C@@H](C)O)NC(=O)[C@H](Cc2ccc(O)cc2)NC(=O)[C@H](C(C)C)NC(=O)[C@@H]2CCCN2C(=O)[C@H](CC(=O)O)NC(=O)[C@@H]2CCCN2C1=O (H-MDTLQPIRSPSCPDPVYTCRPGQTCARGLHGYGCA-OH; disulfide 12-25, 19-34) | 37 - 41% | 14 - 25% | – | Non-Toxic | – | – | 9
CSCC[C@H](NC(=O)[C@@H]1CCCN1C(=O)[C@H](C)NC(=O)[C@@H]1CSSC[C@@H]2NC(=O)[C@H]([C@@H](C)O)NC(=O)[C@H](Cc3ccc(O)cc3)NC(=O)[C@H](C(C)C)NC(=O)[C@@H]3CCCN3C(=O)[C@H](CC(=O)O)NC(=O)[C@@H]3CCCN3C(=O)[C@@H](NC(=O)[C@H](CO)NC(=O)[C@@H]3CCCN3C(=O)[C@H](CO)NC(=O)[C@@H](N)CCCNC(=N)N)CSSC[C@H](NC(=O)[C@H]([C@@H](C)O)NC(=O)[C@H](CCC(N)=O)NC(=O)CNC(=O)[C@@H]3CCCN3C(=O)[C@H](CCCNC(=N)N)NC2=O)C(=O)N[C@@H](C)C(=O)N[C@@H](CCCNC(=N)N)C(=O)NCC(=O)N[C@@H](CC(C)C)C(=O)N[C@@H](Cc2cnc[nH]2)C(=O)NCC(=O)N[C@@H](Cc2ccc(O)cc2)C(=O)NCC(=O)N1)C(=O)N[C@@H](CC(=O)O)C(=O)O (H-RSPSCPDPVYTCRPGQTCARGLHGYGCAPMD-OH; disulfide 5-18, 12-27) | 26 - 41% | – | inactive | – | – | – | –
